Laboratory results published in ChEMBL document CHEMBL3779805, “Orally bioavailable pyridine and pyrimidine-based Factor XIa inhibitors: Discovery of the methyl N-phenyl carbamate P2 prime group” (Bioorg Med Chem, 2016).

Columns and labels:
[1] = Oral bioavailability in beagle dog plasma at 0.43 mg/kg by LC-MS/MS method; format: ADME, organism-based, Canis lupus familiaris
In short: (§1)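 Dogs dosed iv and po in N-in-1 (cassette) format. The same vehicle was used for both routes: 70% water, 10% ethanol, 10% dimethylacetamide, 10% polypropylene glycol.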

[2] = Inhibition of human […] chymotrypsin assessed as reduction in release of p-nitroaniline after 10 to 120 mins by Michaelis-Menten equation analysis
Canis familiaris [3] = test: Clearance in beagle dog plasma at 0.27 mg/kg, iv and 0.43 mg/kg, po administered in cassette format by LC-MS/MS method; format: ADME, organism-based, Canis lupus familiaris; conditions: in vivo; in short: as §1
Coagulation factor XI = Coagulation factor XI (Homo sapiens, UniProt P03951)
Chain of Coagulation factor XI (P03951 19-387 limits assumed): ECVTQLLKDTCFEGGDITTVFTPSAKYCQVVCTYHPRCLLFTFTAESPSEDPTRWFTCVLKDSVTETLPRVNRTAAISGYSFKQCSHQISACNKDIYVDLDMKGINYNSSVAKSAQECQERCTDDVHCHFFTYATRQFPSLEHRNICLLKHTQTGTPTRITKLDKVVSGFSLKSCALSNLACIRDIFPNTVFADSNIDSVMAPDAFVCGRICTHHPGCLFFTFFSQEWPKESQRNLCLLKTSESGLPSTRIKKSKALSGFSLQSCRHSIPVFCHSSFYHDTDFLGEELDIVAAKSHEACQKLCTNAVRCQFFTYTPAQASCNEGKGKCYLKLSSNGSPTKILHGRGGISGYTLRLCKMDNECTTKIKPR
Chain of Coagulation factor XI (P03951 388-625 limits assumed): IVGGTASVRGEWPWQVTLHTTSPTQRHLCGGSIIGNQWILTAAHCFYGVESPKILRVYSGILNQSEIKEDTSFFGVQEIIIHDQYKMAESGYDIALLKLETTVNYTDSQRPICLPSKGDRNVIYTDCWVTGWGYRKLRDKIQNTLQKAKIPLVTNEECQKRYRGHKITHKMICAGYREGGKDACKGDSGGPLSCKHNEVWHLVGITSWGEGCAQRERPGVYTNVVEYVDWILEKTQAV

Plasma = test: Anticoagulant activity in human plasma assessed as concentration required for 50% increase in activated partial thromboplastin time by automated coagulation analyzer; format: functional
In short: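 aPTT clotting assay in pooled normal human plasma on an automated coagulation analyzer with commercial reagents. EC1.5x is the inhibitor plasma concentration giving a 50% increase in clotting time over the no-inhibitor control.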

Canis familiaris [4] = test: Half life in beagle dog plasma at 0.27 mg/kg, iv and 0.43 mg/kg, po by LC-MS/MS method; format: ADME, organism-based, Canis lupus familiaris; conditions: in vivo; in short: as §1
Canis familiaris [5] = test: Volume of distribution at steady state in beagle dog plasma at 0.27 mg/kg, iv and 0.43 mg/kg, po by LC-MS/MS method; format: ADME, organism-based, Canis lupus familiaris; conditions: in vivo; in short: as §1
[6] = Oral bioavailability in beagle dog plasma at 0.2 mg/kg by LC-MS/MS method; format: ADME, organism-based, Canis lupus familiaris; in short: as §1
[7] = AUC in beagle dog plasma at 0.2 mg/kg, iv and 0.2 mg/kg, po by LC-MS/MS method; format: ADME, organism-based, Canis lupus familiaris; in short: as §1
Canis familiaris [8] = test: (§2) Clearance in beagle dog plasma at 0.2 mg/kg, iv and 0.2 mg/kg, po administered in cassette format by LC-MS/MS method; format: ADME, organism-based, Canis lupus familiaris; conditions: in vivo; in short: as §1
Coagulation factor X = Coagulation factor X (Homo sapiens, UniProt P00742); test: Inhibition of human coagulation factor 10a assessed as reduction in release of p-nitroaniline after 10 to 120 mins by Michaelis-Menten equation analysis
Chain of Coagulation factor X (P00742 41-179 limits assumed): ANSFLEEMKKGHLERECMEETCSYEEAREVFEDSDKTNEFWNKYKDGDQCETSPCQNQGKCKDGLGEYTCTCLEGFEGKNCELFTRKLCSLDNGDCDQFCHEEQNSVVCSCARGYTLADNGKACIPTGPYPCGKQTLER
Chain of Coagulation factor X (P00742 235-488 limits assumed): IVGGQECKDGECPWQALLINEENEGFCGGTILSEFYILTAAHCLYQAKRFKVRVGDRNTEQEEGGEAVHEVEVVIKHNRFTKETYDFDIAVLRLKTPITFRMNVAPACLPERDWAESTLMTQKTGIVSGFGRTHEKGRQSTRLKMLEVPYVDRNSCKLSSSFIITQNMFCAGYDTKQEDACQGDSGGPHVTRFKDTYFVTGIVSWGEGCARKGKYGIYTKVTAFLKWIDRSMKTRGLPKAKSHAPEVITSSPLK
In short: (§3)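 Purified human enzymes with commercial synthetic peptide substrates. IC50 from 4–11 inhibitor concentrations, run in duplicate at a fixed substrate concentration (standard error <20%). Ki = IC50/(1+S/Km), assuming competitive inhibition.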

Prothrombin = Prothrombin (Homo sapiens, UniProt P00734); test: Inhibition of human coagulation thrombin assessed as reduction in release of p-nitroaniline after 10 to 120 mins by Michaelis-Menten equation analysis; in short: as §3
Trypsin = Trypsin (Homo sapiens, UniProt P07477+P07478+P35030); test: Inhibition of human coagulation trypsin assessed as reduction in release of p-nitroaniline after 10 to 120 mins by Michaelis-Menten equation analysis; format: protein assay; in short: as §3
Plasma kallikrein = Plasma kallikrein (Homo sapiens, UniProt P03952); test: Inhibition of human plasma kallikrein assessed as reduction in release of p-nitroaniline after 10 to 120 mins by Michaelis-Menten equation analysis; format: cell-free; in short: as §3
Chain of Plasma kallikrein (P03952 20-390 limits assumed): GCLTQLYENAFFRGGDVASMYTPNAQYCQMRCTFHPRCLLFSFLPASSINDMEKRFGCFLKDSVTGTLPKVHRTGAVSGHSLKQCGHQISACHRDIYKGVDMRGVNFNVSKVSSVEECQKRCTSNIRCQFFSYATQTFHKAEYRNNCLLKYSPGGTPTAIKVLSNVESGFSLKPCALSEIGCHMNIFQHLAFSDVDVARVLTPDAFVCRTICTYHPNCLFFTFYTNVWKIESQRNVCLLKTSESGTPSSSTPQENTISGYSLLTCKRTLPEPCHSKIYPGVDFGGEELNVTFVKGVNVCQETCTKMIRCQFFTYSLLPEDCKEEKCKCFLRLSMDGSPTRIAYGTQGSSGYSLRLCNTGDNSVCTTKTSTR
Chain of Plasma kallikrein (P03952 391-638 limits assumed): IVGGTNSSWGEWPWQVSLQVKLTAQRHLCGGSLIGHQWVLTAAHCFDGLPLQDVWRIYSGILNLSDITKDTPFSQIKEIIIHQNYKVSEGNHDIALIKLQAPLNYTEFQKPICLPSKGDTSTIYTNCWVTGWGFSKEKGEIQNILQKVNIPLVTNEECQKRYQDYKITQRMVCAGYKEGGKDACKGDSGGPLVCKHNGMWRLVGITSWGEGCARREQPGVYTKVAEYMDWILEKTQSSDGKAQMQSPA

[9] = molecular target: Vitamin K-dependent protein C (Homo sapiens, UniProt P04070); test: Inhibition of human activated protein C assessed as reduction in release of p-nitroaniline after 10 to 120 mins by Michaelis-Menten equation analysis; in short: as §3
Chain of Vitamin K-dependent protein C (P04070 43-197 limits assumed): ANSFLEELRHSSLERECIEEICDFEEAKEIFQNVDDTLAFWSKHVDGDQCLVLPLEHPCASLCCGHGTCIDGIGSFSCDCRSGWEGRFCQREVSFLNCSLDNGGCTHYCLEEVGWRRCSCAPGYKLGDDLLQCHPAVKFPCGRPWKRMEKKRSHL
Chain of Vitamin K-dependent protein C (P04070 212-461 limits assumed): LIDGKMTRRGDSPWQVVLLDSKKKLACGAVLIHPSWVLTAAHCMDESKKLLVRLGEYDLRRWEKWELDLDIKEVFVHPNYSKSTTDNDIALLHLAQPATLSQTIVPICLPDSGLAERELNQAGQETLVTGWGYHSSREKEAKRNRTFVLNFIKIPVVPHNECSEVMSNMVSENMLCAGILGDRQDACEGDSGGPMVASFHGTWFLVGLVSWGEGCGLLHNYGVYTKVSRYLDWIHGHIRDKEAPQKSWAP

Plasminogen = Plasminogen (Homo sapiens, UniProt P00747); test: Inhibition of human plasmin assessed as reduction in release of p-nitroaniline after 10 to 120 mins by Michaelis-Menten equation analysis; in short: as §3
Chain of Plasminogen (P00747 97-580 limits assumed): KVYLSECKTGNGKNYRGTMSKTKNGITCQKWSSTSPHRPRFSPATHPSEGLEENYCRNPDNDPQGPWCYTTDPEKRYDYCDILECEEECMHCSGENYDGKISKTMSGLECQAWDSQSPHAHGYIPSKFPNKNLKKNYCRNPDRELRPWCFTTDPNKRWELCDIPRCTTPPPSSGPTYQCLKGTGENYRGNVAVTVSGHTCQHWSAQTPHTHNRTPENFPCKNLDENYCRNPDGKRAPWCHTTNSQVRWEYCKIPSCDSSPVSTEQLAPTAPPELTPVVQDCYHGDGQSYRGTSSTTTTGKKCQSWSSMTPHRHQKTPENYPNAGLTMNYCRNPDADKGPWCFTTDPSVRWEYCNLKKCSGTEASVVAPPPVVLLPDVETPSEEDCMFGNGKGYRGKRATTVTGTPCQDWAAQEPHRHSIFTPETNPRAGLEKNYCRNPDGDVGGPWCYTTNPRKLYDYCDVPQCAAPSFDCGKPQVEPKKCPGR
Chain of Plasminogen (P00747 581-810 limits assumed): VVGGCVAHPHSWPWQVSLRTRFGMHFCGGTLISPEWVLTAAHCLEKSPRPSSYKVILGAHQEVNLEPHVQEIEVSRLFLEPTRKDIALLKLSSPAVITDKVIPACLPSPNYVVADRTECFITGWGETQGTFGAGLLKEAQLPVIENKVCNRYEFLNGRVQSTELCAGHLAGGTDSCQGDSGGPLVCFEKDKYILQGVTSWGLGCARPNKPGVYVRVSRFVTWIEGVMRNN

[10] = molecular target: Tissue-type plasminogen activator (Homo sapiens, UniProt P00750); test: Inhibition of human TPA assessed as reduction in release of p-nitroaniline after 10 to 120 mins by Michaelis-Menten equation analysis; in short: as §3
Chain of Tissue-type plasminogen activator (P00750 whole entry): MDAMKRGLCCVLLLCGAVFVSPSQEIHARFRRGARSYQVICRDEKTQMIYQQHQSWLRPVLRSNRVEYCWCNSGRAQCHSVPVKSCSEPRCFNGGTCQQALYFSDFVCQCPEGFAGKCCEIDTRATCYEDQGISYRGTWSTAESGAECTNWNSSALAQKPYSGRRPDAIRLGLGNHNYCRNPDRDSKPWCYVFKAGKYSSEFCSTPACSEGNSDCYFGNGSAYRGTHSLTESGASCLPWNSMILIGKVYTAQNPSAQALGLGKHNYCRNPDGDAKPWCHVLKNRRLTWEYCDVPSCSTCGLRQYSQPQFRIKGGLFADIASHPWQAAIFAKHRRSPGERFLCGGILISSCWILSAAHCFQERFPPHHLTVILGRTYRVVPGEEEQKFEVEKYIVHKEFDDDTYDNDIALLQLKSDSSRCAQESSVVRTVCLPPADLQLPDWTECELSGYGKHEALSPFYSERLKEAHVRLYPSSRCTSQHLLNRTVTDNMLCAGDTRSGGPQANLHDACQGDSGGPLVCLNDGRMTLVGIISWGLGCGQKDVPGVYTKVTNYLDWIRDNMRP

[11] = molecular target: Urokinase-type plasminogen activator (Homo sapiens, UniProt P00749); test: Inhibition of human urokinase assessed as reduction in release of p-nitroaniline after 10 to 120 mins by Michaelis-Menten equation analysis; in short: as §3
Coagulation factor IX = Coagulation factor IX (Homo sapiens, UniProt P00740); test: Inhibition of human coagulation factor 9a assessed as reduction in release of p-nitroaniline after 10 to 120 mins by Michaelis-Menten equation analysis; in short: as §3
Chain of Coagulation factor IX (P00740 47-191 limits assumed): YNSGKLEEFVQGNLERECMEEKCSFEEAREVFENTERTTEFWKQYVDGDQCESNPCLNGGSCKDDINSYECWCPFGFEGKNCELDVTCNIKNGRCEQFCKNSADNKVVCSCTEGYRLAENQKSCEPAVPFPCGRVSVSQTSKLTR
Chain of Coagulation factor IX (P00740 227-461 limits assumed): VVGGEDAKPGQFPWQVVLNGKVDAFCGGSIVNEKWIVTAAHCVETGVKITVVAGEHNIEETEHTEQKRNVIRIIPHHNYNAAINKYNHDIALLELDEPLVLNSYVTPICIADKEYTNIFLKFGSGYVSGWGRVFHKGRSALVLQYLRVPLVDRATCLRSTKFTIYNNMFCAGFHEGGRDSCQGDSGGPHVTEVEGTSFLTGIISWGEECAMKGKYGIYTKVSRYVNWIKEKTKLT

Coagulation factor VII = molecular target: T1, Coagulation factor VII (Homo sapiens, UniProt P08709); test: Inhibition of human coagulation factor 7a assessed as reduction in release of p-nitroaniline after 10 to 120 mins by Michaelis-Menten equation analysis; in short: as §3
T1 sequence (P08709 whole entry): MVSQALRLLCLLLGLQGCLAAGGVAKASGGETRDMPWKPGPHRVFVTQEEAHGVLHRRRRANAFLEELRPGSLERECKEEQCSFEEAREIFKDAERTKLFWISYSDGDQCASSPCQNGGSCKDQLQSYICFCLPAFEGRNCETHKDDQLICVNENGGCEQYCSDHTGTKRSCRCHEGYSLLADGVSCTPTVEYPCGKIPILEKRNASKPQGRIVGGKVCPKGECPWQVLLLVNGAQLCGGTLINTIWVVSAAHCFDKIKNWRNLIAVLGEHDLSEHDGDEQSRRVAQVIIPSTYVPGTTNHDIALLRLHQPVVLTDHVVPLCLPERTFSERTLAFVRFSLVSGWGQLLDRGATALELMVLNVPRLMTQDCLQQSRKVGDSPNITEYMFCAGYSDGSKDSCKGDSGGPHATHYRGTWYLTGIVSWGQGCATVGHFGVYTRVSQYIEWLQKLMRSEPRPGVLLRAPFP

[12] = (§4) Volume of distribution at steady state in beagle dog plasma at 0.2 mg/kg, iv and 0.2 mg/kg, po by LC-MS/MS method; format: ADME, organism-based, Canis lupus familiaris; conditions: beagle, plasma, read-out: Vdss; in short: as §1
[13] = as §2; format: ADME, organism-based, Canis lupus familiaris; conditions: beagle, plasma; in short: as §1
[14] = (§5) Half life in beagle dog plasma at 0.2 mg/kg, iv and 0.2 mg/kg, po by LC-MS/MS method; format: ADME, organism-based, Canis lupus familiaris; conditions: beagle, plasma; in short: as §1
[15] = Volume of distribution at steady state in beagle dog plasma at 0.2 mg/kg, iv and 0.29 mg/kg, po by LC-MS/MS method; format: ADME, organism-based, Canis lupus familiaris; conditions: read-out: Vdss; in short: as §1
[16] = Oral bioavailability in beagle dog plasma at 0.29 mg/kg by LC-MS/MS method; format: ADME, organism-based, Canis lupus familiaris; in short: as §1
[17] = AUC in beagle dog plasma at 0.2 mg/kg, iv and 0.29 mg/kg, po by LC-MS/MS method; format: ADME, organism-based, Canis lupus familiaris; in short: as §1
[18] = Clearance in beagle dog plasma at 0.2 mg/kg, iv and 0.29 mg/kg, po administered in cassette format by LC-MS/MS method; format: ADME, organism-based, Canis lupus familiaris; in short: as §1
[19] = Half life in beagle dog plasma at 0.2 mg/kg, iv and 0.29 mg/kg, po by LC-MS/MS method; format: ADME, organism-based, Canis lupus familiaris; in short: as §1
Canis familiaris [20] = test: as §4; format: ADME, organism-based, Canis lupus familiaris; conditions: in vivo; in short: as §1
Canis familiaris [21] = test: as §5; format: ADME, organism-based, Canis lupus familiaris; conditions: in vivo; in short: as §1
[22] = Oral bioavailability in beagle dog plasma at 0.62 mg/kg by LC-MS/MS method; format: ADME, organism-based, Canis lupus familiaris; in short: as §1
[23] = AUC in beagle dog plasma at 0.28 mg/kg, iv and 0.62 mg/kg, po by LC-MS/MS method; format: ADME, organism-based, Canis lupus familiaris; in short: as §1
[24] = Clearance in beagle dog plasma at 0.28 mg/kg, iv and 0.62 mg/kg, po administered in cassette format by LC-MS/MS method; format: ADME, organism-based, Canis lupus familiaris; in short: as §1
[25] = Half life in beagle dog plasma at 0.28 mg/kg, iv and 0.62 mg/kg, po by LC-MS/MS method; format: ADME, organism-based, Canis lupus familiaris; in short: as §1
[26] = Volume of distribution at steady state in beagle dog plasma at 0.28 mg/kg, iv and 0.62 mg/kg, po by LC-MS/MS method; format: ADME, organism-based, Canis lupus familiaris; conditions: read-out: Vdss; in short: as §1

NC[C@H]1CC[C@H](C(=O)N[C@@H](Cc2ccccc2)c2cc(-c3ccc4c(N)n[nH]c4c3)ccn2)CC1
bioavailability [1]: 0% | Ki [2]: > 20.8 µM | clearance (Canis familiaris [3]): 3 L/h/kg | Ki (Coagulation factor XI): 0.0072 µM | EC1.5 (Plasma): 0.5 µM | t1/2 (Canis familiaris [4]): 1.2 h | Vdss (Canis familiaris [5]): 3.4 L/kg

NC[C@H]1CC[C@H](C(=O)N[C@@H](Cc2ccccc2)c2nc(-c3ccc4c(N)n[nH]c4c3)c(Cl)[nH]2)CC1
EC1.5 (Plasma): 0.32 µM

COC(=O)Nc1ccc(-c2c[nH]c([C@H](Cc3ccccc3)NC(=O)/C=C/c3cc(Cl)ccc3-n3cnnn3)n2)cc1
bioavailability [6]: 10% | AUC [7]: 30 nM·h | EC1.5 (Plasma): 8.6 µM | clearance (Canis familiaris [8]): 1.26 L/h/kg

COC(=O)Nc1ccc(-c2cncc([C@H](Cc3ccccc3)NC(=O)[C@H]3CC[C@H](CN)CC3)c2)cc1
Ki (Coagulation factor XI): 0.0084 µM | EC1.5 (Plasma): 1.3 µM

COC(=O)Nc1ccc(-c2cccc([C@H](Cc3ccccc3)NC(=O)[C@H]3CC[C@H](CN)CC3)c2)cc1
Ki (Coagulation factor XI): 0.017 µM | EC1.5 (Plasma): 13 µM

NC[C@H]1CC[C@H](C(=O)N[C@@H](Cc2ccccc2)c2cc(-c3ccc4[nH]nc(O)c4c3)ccn2)CC1
Ki (Coagulation factor X): > 9 µM | Ki (Prothrombin): > 12.6 µM | Ki (Trypsin): 0.999 µM | Ki (Plasma kallikrein): 0.55 µM | Ki [9]: > 30.2 µM | Ki (Plasminogen): > 22.1 µM | Ki [10]: > 21.9 µM | Ki [11]: > 14.1 µM | Ki [2]: > 20.8 µM | Ki (Coagulation factor IX): > 34.9 µM | Ki (Coagulation factor VII): > 15.2 µM | Ki (Coagulation factor XI): 0.0037 µM | EC1.5 (Plasma): 0.4 µM

COC(=O)Nc1ccc(-c2cc([C@H](Cc3ccccc3)NC(=O)[C@H]3CC[C@H](CN)CC3)ccn2)cc1
Ki (Coagulation factor XI): 0.0079 µM | EC1.5 (Plasma): 0.9 µM

NC[C@H]1CC[C@H](C(=O)N[C@@H](Cc2ccccc2)c2cc(-c3ccc4c(N)noc4c3)ccn2)CC1
Ki (Coagulation factor XI): 0.0038 µM | EC1.5 (Plasma): 0.6 µM

NC[C@H]1CC[C@H](C(=O)N[C@H](Cc2ccccc2)c2cc(-c3ccc4c(N)noc4c3)ccn2)CC1
Ki (Coagulation factor XI): 0.0032 µM

COC(=O)Nc1ccc(-c2cc([C@H](Cc3ccccc3)NC(=O)/C=C/c3cc(Cl)ccc3-n3cnnn3)ncn2)cc1
Vd [12]: 4 L/kg | bioavailability [6]: 28% | AUC [7]: 230 nM·h | Ki (Coagulation factor XI): 0.0067 µM | EC1.5 (Plasma): 21 µM | clearance [13]: 0.0073 L/h/kg | half-life [14]: 6.8 h

COC(=O)Nc1ccc(-c2cc([C@H](Cc3ccccc3)NC(=O)[C@H]3CC[C@H](CN)CC3)ncn2)cc1
Vd [15]: 5.4 L/kg | bioavailability [16]: 66% | AUC [17]: 195 nM·h | Ki (Coagulation factor XI): 0.0091 µM | EC1.5 (Plasma): 1.2 µM | clearance [18]: 0.027 L/h/kg | half-life [19]: 3.2 h

COC(=O)Nc1ccc(-c2cc([C@H](Cc3ccccc3)NC(=O)/C=C/c3cc(Cl)ccc3-n3cnnn3)[nH]c(=O)c2)cc1
Vdss (Canis familiaris [20]): 1.6 L/kg | bioavailability [6]: 0% | Ki (Coagulation factor XI): 0.0024 µM | EC1.5 (Plasma): 2.8 µM | clearance (Canis familiaris [8]): 1.8 L/h/kg | t1/2 (Canis familiaris [21]): 1.5 h

COC(=O)Nc1ccc(-c2ccnc([C@H](Cc3ccccc3)NC(=O)[C@H]3CC[C@H](CN)CC3)c2)cc1
bioavailability [22]: 63% | AUC [23]: 194 nM·h | Ki (Coagulation factor X): > 9 µM | Ki (Prothrombin): > 12.6 µM | Ki (Trypsin): 0.101 µM | Ki (Plasma kallikrein): 0.042 µM | Ki [9]: > 30.2 µM | Ki (Plasminogen): > 22.1 µM | Ki [10]: > 21.9 µM | Ki [11]: > 14.1 µM | Ki [2]: > 20.8 µM | Ki (Coagulation factor IX): > 34.9 µM | Ki (Coagulation factor VII): > 12.2 µM | Ki (Coagulation factor XI): 0.0063 µM | EC1.5 (Plasma): 2.6 µM | clearance [24]: 0.054 L/h/kg | half-life [25]: 2.7 h | Vd [26]: 10 L/kg

NC[C@H]1CC[C@H](C(=O)NC(Cc2ccccc2)c2cc(-c3ccc4[nH]nc(O)c4c3)ccn2)CC1 (mixture of isomers)
Ki (Coagulation factor XI): 0.0075 µM | EC1.5 (Plasma): 0.5 µM
